The source made the active and inactive calls. The rule behind the calls is not given here.
Experiments:
[1] = species: Mus musculus; assay: Toxicity in mouse infected with blood schizont stage of Plasmodium berghei; type: organism-based; settings: in vivo
[2] = tested on: Plasmodium gallinaceum; assay: Antimalarial activity against sporozoite stage of Plasmodium gallinaceum infected in chick at 480 mg/kg; type: functional, organism-based; parameters: dose 480 mg/kg
How it was run: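 Prophylactic screen run at the Rane Laboratory (University of Miami) in chicks infected with Plasmodium gallinaceum. Compounds were tested at doses up to 480 mg/kg.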

[3] = tested on: Plasmodium berghei; assay: Antimalarial activity against blood schizont stage of Plasmodium berghei infected in mouse at 640 mg/kg; type: functional, organism-based; parameters: dose 640 mg/kg

Row | Structure (SMILES) | Activity [1] | Activity [2] | Activity [3]
1 | CCOC(c1ccc(Cl)cc1)C(C)C1CCNCC1.O=C(O)CCC(=O)O (stereo unspecified) | Toxic | inactive | inactive
2 | CCC(Cc1ccc(Cl)cc1)(OC)C1CCCNC1.O=C(O)CCC(=O)O (stereo unspecified) | Toxic | inactive | inactive
3 | CC(C)(Br)C(=O)c1ccc(-c2ccc(Cl)cc2)cc1 | Toxic | inactive | inactive
4 | CN1CCC(C2(C)OC2c2ccc(Cl)cc2)CC1.Cc1ccc(S(=O)(=O)O)cc1 (stereo unspecified) | Toxic | inactive | inactive
5 | COC(CC1CCNCC1)c1ccc(Cl)cc1.Cl (stereo unspecified) | Toxic | inactive | inactive
6 | CCOC(C)(CC1CCNCC1)c1ccc(Cl)cc1 (stereo unspecified) | Toxic | inactive | inactive
7 | CCC(CC1CCNCC1)(OC)c1ccc(Cl)cc1 (stereo unspecified) | Toxic | inactive | inactive
8 | CC1(C2CCN(C(=O)O)CC2)OC1c1ccc(Cl)cc1 (stereo unspecified) | Toxic | inactive | inactive
9 | CC(C)(Br)C(=O)c1ccc(Cl)cc1 | Toxic | inactive | inactive
10 | COC(c1ccc(Cl)cc1)C(C)C1CCNCC1.Cl (stereo unspecified) | Toxic | inactive | inactive
11 | CCC(CC1CCCNC1)(OC)c1ccc(Cl)cc1 (stereo unspecified) | Toxic | inactive | inactive
12 | CCOC(C)(Cc1ccc(Cl)cc1)C1CCNCC1.Cl (stereo unspecified) | Toxic | inactive | inactive

Source: ChEMBL document CHEMBL3272318, “Antimalarials. 8. Synthesis of amino ethers as candidate antimalarials” (J Med Chem, 1976)
